According to publication PMC4872389 (The American journal of Chinese medicine, 2016):

Columns and labels:
[1] = Plasma and tissue D, DA, DOH after a single gavage dose of D/DA; format: in vivo, male C57BL/6 mice
In short: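 Male C57BL/6 mice, 6–7 weeks old, 5 per group, got one gastric gavage of 3 mg D/DA (1.8 mg D + 1.2 mg DA) in 0.3 mL of 10% ethanol/20% PEG400/3.3% Tween80/66.7% USP 5% dextrose. Plasma (cardiac puncture, heparin) and tissues were collected at time points over 24 h. Water homogenates (ice bath) were extracted with ethyl acetate. Analysis was HPLC-UV, except prostate by UHPLC-MS/MS.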

[2] = Plasma and tissue D, DA, DOH after sub-chronic dietary AGN exposure; format: in vivo, male C57BL/6J mice; settings: for Terminal-bleed plasma level by HPLC-UV: 0.5% and 1% AGN diet, 6 weeks, all but one mouse; for concentration at 6 weeks: male, C57BL/6J, mouse, oral
In short: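 Male C57BL/6J mice, 6 weeks old, 10 per group, were fed AIN-93M diet containing 0.5% or 1% (w/w) AGN extract ad libitum for 6 weeks. Terminal plasma was taken by cardiac puncture (heparin) under anesthesia, 1–4 pm. Tissues were homogenized in 4 volumes of water. Samples were extracted with ethyl acetate and analyzed by HPLC-UV, with D and DA quantitated together. Values are mean ± SE, n=5.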

cytochrome p450 (Cyp) = settings: orally administered general Cyp inhibitor; ref Zhang et al., 2015b; cited from earlier work
[3] = rat, in vivo; cited from earlier work
[4] = Plasma, tissue and urine pyranocoumarins after repeated i.p. AGN; format: in vivo, CD-1 mice; settings: 3 h after last i.p. injection of AGN
In short: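 CD-1 mice, 8–10 weeks old, 6 per sex per group, were kept on AIN-93M diet. They received i.p. vehicle or AGN extract at 100, 200 or 300 mg/kg in 0.3 mL, six days/week for 4 weeks, with dose adjusted weekly to body weight. Blood and organs were taken 3 h after the last injection. Extracts were made with ethyl acetate and analyzed by HPLC-UV; n=4~6 per dose group.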

[5] = adipose, single gavage 3 mg D/DA
[6] = kidney, single gavage 3 mg D/DA
[7] = male, C57BL/6, mouse, plasma, po, 3 mg
[8] = prostate, single gavage 3 mg D/DA

C/C=C(/C)C(=O)O[C@H]1Cc2cc3ccc(=O)oc3cc2OC1(C)C [DA, decursinol angelate]
Cmax [1, 5]: 7.26 µmol/kg | Cmax ([1]; brain, single gavage 3 mg D/DA): 1.78 µmol/kg | Cmax [1, 6]: 5.51 µmol/kg | Cmax ([1]; liver, single gavage 3 mg D/DA): 2.95 µmol/kg | Cmax ([1]; lung, single gavage 3 mg D/DA): 3.13 µmol/kg | Cmax [1, 7]: 0.76 µM | Tmax ([1]; male, C57BL/6, mouse, po, 3 mg): 1 h | Cmax [1, 8]: 14.80 µmol/kg | Terminal-bleed plasma level by HPLC-UV [2]: below limit of detection | Increase of prostate retention on blocking Cyp activities (cytochrome p450 (Cyp)): 2 orders of magnitude

CC(C)=CC(=O)O[C@H]1Cc2cc3ccc(=O)oc3cc2OC1(C)C [D, decursin]
Cmax [1, 5]: 1.75 µmol/kg | Cmax ([1]; brain, single gavage 3 mg D/DA): 1.00 µmol/kg | Cmax [1, 6]: 0.42 µmol/kg | Cmax ([1]; liver, single gavage 3 mg D/DA): 0.38 µmol/kg | Cmax ([1]; lung, single gavage 3 mg D/DA): 0 µmol/kg | Cmax [1, 7]: 0.38 µM | Tmax ([1]; male, C57BL/6, mouse, po, 3 mg): 1 h | Cmax [1, 8]: 4.90 µmol/kg | Terminal-bleed plasma level by HPLC-UV [2]: below limit of detection | Increase of prostate retention on blocking Cyp activities (cytochrome p450 (Cyp)): 2 orders of magnitude | Reported safe dose [3]: 250 mg D/kg

CC1(C)Oc2cc3oc(=O)ccc3cc2C[C@@H]1O [DOH, decursinol]
Cmax [1, 5]: 28.5 µmol/kg | Cmax ([1]; brain, single gavage 3 mg D/DA): 23.3 µmol/kg | Cmax [1, 6]: 50.4 µmol/kg | Cmax ([1]; liver, single gavage 3 mg D/DA): 47.8 µmol/kg | Cmax ([1]; lung, single gavage 3 mg D/DA): 31.6 µmol/kg | Cmax [1, 7]: 39.8 µM | Tmax ([1]; male, C57BL/6, mouse, po, 3 mg): 1 h | Cmax [1, 8]: 46.4 µmol/kg | concentration at 6 weeks ([2]; brain): 2.97 µM | concentration at 6 weeks ([2]; kidney): 14.4 µM | concentration at 6 weeks ([2]; liver): 41.1 µM | concentration at 6 weeks ([2]; lung): 3.33 µM | concentration at 6 weeks ([2]; plasma, 0.5 % AGN in diet): 0.99 ± 0.11 µM | concentration at 6 weeks ([2]; plasma, 1 % AGN in diet): 2.44 ± 0.52 µM | concentration at 6 weeks ([2]; prostate): 12.8 µM | Content in liver, lung, kidney and brain relative to plasma [4]: lower than its plasma level
